Laboratory results published in ChEMBL document CHEMBL2021776, “Highly potent and selective fluorescent antagonists of the human adenosine A₃ receptor based on the 1,2,4-triazolo[4,3-a]quinoxalin-1-one scaffold” (J Med Chem, 2012).
Values belong to the compound of their own block, whether it stands above or below them. Activity calls are given as the source filed them. The calls are words filed in the database; no cut-off is given here.

Assays:
Adenosine receptor A3 = molecular target: T1, Adenosine receptor A3 (Homo sapiens, UniProt P0DMS8); assay: Antagonist activity at human adenosine A3 receptor expressed in forskolin-stimulated CHO cells assessed as inhibition of NECA-induced CRE-SPAP gene transcription by measuring intracellular cAMP level after 5 hrs; format: functional, cell-based
T1 sequence (P0DMS8 whole entry): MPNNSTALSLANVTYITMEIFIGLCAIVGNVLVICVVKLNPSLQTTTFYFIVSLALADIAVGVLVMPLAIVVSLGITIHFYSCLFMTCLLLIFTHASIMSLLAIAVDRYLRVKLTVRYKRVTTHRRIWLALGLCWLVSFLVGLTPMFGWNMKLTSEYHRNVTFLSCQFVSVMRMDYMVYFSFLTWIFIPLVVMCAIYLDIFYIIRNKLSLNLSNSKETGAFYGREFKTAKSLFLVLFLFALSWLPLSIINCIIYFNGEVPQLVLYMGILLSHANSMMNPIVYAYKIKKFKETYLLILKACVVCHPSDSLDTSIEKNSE
Summary of the method: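 Clonal CHO cells co-expressing CRE-SPAP reporter and human A3 receptor, serum-starved 18 h. Three antagonist concentrations for 30 min at 37 °C, then NECA curves for 30 min, then 1 μM forskolin for 5 h. After 1 h in fresh medium and 65 °C heat step, SPAP activity read as 4-nitrophenyl phosphate hydrolysis (405 nm). Curves globally fitted to an interaction model.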

Adenosine receptor A2b = molecular target: T2, Adenosine receptor A2b (Homo sapiens, UniProt P29275); assay: Antagonist activity at adenosine A2B receptor in HEK293 cells expressing glosensor cAMP biosensor assessed as inhibition of NECA-induced increase of intracellular cAMP level after 5 hrs; format: functional, cell-based
T2 sequence (P29275 whole entry): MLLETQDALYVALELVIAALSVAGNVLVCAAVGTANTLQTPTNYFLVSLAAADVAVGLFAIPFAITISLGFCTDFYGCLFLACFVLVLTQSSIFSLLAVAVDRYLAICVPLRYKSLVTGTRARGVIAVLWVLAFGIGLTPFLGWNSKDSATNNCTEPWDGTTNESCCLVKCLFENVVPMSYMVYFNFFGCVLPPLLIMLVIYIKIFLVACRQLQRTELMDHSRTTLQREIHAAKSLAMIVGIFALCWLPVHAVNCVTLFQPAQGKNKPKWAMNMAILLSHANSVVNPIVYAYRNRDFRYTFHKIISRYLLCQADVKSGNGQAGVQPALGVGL
Summary of the method: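 HEK293 cells stably expressing Glosensor cAMP biosensor, with endogenous human A2B receptor. Cells equilibrated 2 h at 37 °C in HBSS with 3% v/v Glosensor reagent. Antagonist added at 1.5 h, NECA at 2 h. Luminescence read every 2 min for 60 min; maximal read used. pKD estimated from rightward shift of NECA curve by 1 μM antagonist via dose ratio.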

[1] = molecular target: T3, Adenosine receptor A1 (Homo sapiens) (UniProt P30542); assay: Binding affinity to human full length human adenosine A1 receptor expressed in CHO cells up to 100 nM after 10 mins by confocal microscopic analysis; format: cell-based
T3 sequence (whole entry): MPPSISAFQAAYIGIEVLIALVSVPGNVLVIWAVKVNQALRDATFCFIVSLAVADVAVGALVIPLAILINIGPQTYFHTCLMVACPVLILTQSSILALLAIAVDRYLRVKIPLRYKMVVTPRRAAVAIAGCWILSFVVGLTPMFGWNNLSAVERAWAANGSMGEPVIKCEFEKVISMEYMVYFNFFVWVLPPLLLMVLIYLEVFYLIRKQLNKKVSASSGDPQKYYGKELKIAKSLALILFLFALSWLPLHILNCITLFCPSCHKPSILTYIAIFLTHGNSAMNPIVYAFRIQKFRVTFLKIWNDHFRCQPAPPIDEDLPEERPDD
Summary of the method: (§1)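 Live CHO cells stably expressing human A1 receptor were washed in HBS. They were preincubated 30 min at 37 °C with or without 100 nM DPCPX, then exposed to fluorescent ligand (25 nM, or up to 100 nM) for 10 min. Single equatorial confocal images were taken using identical laser power, gain and offset.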

Homo sapiens = species: Homo sapiens; assay: Selectivity ratio of human A1 receptor to human A3 receptor
[2] = molecular target: T4, Adenosine receptor A3 (Homo sapiens) (UniProt P0DMS8); assay: Binding affinity to human adenosine A3 receptor expressed in CHO cells assessed as intracellular fluorescence level after 10 mins by confocal microscopic analysis; format: cell-based
T4 sequence (whole entry): T1 sequence (P0DMS8 whole entry)
Summary of the method: (§2)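 Live CHO cells stably expressing human A3 receptor were washed in HBS. They were preincubated 30 min at 37 °C with or without 100 nM MRS1220, then exposed to 25 nM fluorescent ligand for 10 min. Single equatorial confocal images were taken in the continued presence of ligand, using identical laser and detector settings. Images are representative of 3−5 experiments.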

[3] = molecular target: T4, Adenosine receptor A3 (Homo sapiens); assay: Binding affinity to human adenosine A3 receptor expressed in CHO cells assessed as intracellular fluorescence level after 10 mins by confocal microscopic analysis in presence of MRS1220 treated 30 mins before compound challenge; format: cell-based; summary of the method: as §2
Adenosine receptor A1 = molecular target: T5, Adenosine receptor A1 (Homo sapiens, UniProt P30542); assay: Antagonist activity at human adenosine A1 receptor expressed in CHO cells assessed as inhibition of NECA-induced increase of intracellular calcium level after 5 hrs
T5 sequence (P30542 whole entry): T3 sequence (whole entry)

[4] = molecular target: T3, Adenosine receptor A1 (Homo sapiens); assay: Binding affinity to human full length human adenosine A1 receptor expressed in CHO cells at 25 nM after 10 mins by confocal microscopic analysis; format: cell-based; summary of the method: as §1
[5] = molecular target: T3, Adenosine receptor A1 (Homo sapiens); assay: Binding affinity to human full length human adenosine A1 receptor expressed in CHO cells after 10 mins by confocal microscopic analysis in presence of DPCPX treated 30 mins before compound challenge; format: cell-based; summary of the method: as §1

Kd (Adenosine receptor A3): 148 nM
SMILES: CCN1/C(=C/C=C/C=C/C2=[N+](CCCCCC(=O)NCCOCCOCCNC(=O)CCC(=O)Nc3nc4ccccc4n4c(=O)n(-c5ccc(OC)cc5)nc34)c3cc(S(=O)(=O)[O-])ccc3C2(C)C)C(C)(C)c2cc(S(=O)(=O)O)ccc21

Kd (Adenosine receptor A3): 20.9 nM
SMILES: COc1ccc(-n2nc3c(NC(=O)CCC(=O)NCCOCCOCCN)nc4ccccc4n3c2=O)cc1

Kd (Adenosine receptor A3): 16.6 nM
SMILES: COc1ccc(-n2nc3c(NC(=O)CCC(=O)NCCCCCCCCNC(=O)CCCCCNC(=O)COc4ccc(/C=C/C5=[N+]6C(=Cc7ccc(-c8cccs8)n7[B-]6(F)F)C=C5)cc4)nc4ccccc4n3c2=O)cc1

Kd (Adenosine receptor A3): 5.62 nM
SMILES: COc1ccc(-n2nc3c(NC(=O)CCC(=O)NCCOCCOCCNC(=O)CCOCCOCCOCCOCCOCCOCCOCCOCCOCCOCCOCCOCCNC(=O)c4ccc(-c5c6ccc(=[N+](C)C)cc-6oc6cc(N(C)C)ccc56)c(C(=O)[O-])c4)nc4ccccc4n3c2=O)cc1

Kd (Adenosine receptor A3): 0.437 nM | Kd (Adenosine receptor A2b): < 1000 nM | Activity [1]: inactive | Selectivity ratio (Homo sapiens): 650 | Activity [2]: Active | Activity [3]: inactive | Kd (Adenosine receptor A1): 275 nM
SMILES: COc1ccc(-n2nc3c(NC(=O)CCC(=O)NCCOCCOCCNC(=O)CCCCCNC(=O)COc4ccc(/C=C/C5=[N+]6C(=Cc7ccc(-c8cccs8)n7[B-]6(F)F)C=C5)cc4)nc4ccccc4n3c2=O)cc1

Kd (Adenosine receptor A3): 1.45 nM
SMILES: COc1ccc(-n2nc3c(NC(=O)CN)nc4ccccc4n3c2=O)cc1

Kd (Adenosine receptor A3): 38 nM
SMILES: COc1ccc(-n2nc3c(NC(=O)c4ccc(N)cc4)nc4ccccc4n3c2=O)cc1

Kd (Adenosine receptor A3): 3.39 nM | Kd (Adenosine receptor A2b): < 1000 nM | Activity [4]: Active | Selectivity ratio (Homo sapiens): 50 | Activity [2]: Active | Activity [3]: Active | Activity [5]: inactive | Kd (Adenosine receptor A1): 166 nM
SMILES: COc1ccc(-n2nc3c(NC(=O)CCC(=O)NCCOCCOCCNC(=O)CCCCCNC(=O)COc4ccc(C5=[N+]6C(=Cc7ccc(-c8cccs8)n7[B-]6(F)F)C=C5)cc4)nc4ccccc4n3c2=O)cc1

Kd (Adenosine receptor A3): 0.331 nM
SMILES: COc1ccc(-n2nc3c(NC(=O)CCC(=O)NCCCCCCCCN)nc4ccccc4n3c2=O)cc1
